The target of series [1] is T1, Neutrophil elastase (Homo sapiens, UniProt P08246).
T1 sequence (P08246 whole entry): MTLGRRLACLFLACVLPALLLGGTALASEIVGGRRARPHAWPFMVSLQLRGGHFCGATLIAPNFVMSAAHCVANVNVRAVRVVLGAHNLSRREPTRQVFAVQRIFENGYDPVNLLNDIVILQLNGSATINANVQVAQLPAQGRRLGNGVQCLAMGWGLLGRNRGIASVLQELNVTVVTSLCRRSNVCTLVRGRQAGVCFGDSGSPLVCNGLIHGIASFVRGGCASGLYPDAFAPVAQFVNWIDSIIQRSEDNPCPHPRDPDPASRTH
Nature of the series: Inhibitory activity against human leukocyte elastase.

The next series concerns the target T2, Cathepsin G (Homo sapiens, UniProt P08311).
T2 sequence (P08311 whole entry): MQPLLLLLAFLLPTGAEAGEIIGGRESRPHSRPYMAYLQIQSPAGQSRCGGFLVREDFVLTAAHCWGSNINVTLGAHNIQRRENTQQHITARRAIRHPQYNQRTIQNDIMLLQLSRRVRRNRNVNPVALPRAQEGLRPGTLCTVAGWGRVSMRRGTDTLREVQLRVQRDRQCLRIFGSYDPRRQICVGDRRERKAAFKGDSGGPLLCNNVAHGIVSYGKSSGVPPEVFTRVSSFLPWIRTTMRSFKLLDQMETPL
Description: Inhibition of cathepsin G at pH 7.5 in HEPES buffer containing 200 mM NaCl with substrate Suc-Ala-Ala-Pro-Phe-pNA. An outline of the steps:
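Wells pre-equilibrated at 37 °C >10 min before enzyme start. A405 followed 15 min. Eight concentrations over a 200-fold span. Ki from competitive fit of vi/vc versus [I].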

The target in a further series is Prothrombin (Homo sapiens, UniProt P00734). Nature of the series: Inhibition of thrombin at pH 7.5 in HEPES buffer containing 200 mM NaCl with substrate Bz-Phe-Val-Arg-pNA. The method, boiled down:
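Reaction started with enzyme after >10 min equilibration. A405 rise recorded 15 min. Eight compound levels over a 200-fold range. Ki from competitive-model fit of vi/vc.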

For series [2], the target named is T3, Neutrophil elastase (Homo sapiens) (UniProt P08246).
T3 sequence (whole entry): T1 sequence (P08246 whole entry)
Conditions: 0.2 uM.

The target of series [3] is T1, Neutrophil elastase. Description: Binding Affinity to inhibit HLE. An outline of the steps:
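Purified human leukocyte elastase (3 nM final) with 10 µM […] (below Km 200 µM) in 50 mM HEPES, 200 mM NaCl, pH 7.5, 0.3% DMSO. Inhibitor and substrate pre-equilibrated at 37 °C for >10 min, then enzyme added. A405 read for 15 min. Eight inhibitor levels spanning a 200-fold range. Ki from fit of vi/vc to the competitive-inhibition equation.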

Series [4] concerns the target T3, Neutrophil elastase (Homo sapiens). The settings on record: 1 uM.
Series [5] has the same target. Conditions: 0.5 uM.
Substrate in series [6]: O=C(O)COc1cc(Cc2cc(OCc3ccccc3)c(Cc3cc(OCc4ccccc4)c(Cc4cc(OCc5ccccc5)c(Cc5cc(OCc6ccccc6)c(Cc6cc(O)ccc6OCC(=O)O)cc5OCC(=O)O)cc4OCC(=O)O)cc3OCC(=O)O)cc2OCC(=O)O)c(OCc2ccccc2)cc1CO
Conditions: 0.5 uM.

Substrate in series [7]: O=C(O)COc1cc(Cc2cc(OCc3ccccc3)c(Cc3cc(OCc4ccccc4)c(Cc4cc(OCc5ccccc5)c(Cc5cc(OCc6ccccc6)c(Cc6cc(O)ccc6OCC(=O)O)cc5OCC(=O)O)cc4OCC(=O)O)cc3OCC(=O)O)cc2OCC(=O)O)c(OCc2ccccc2)cc1CO
Conditions: 0.2 uM.

Substrate in series [8]: O=C(O)COc1cc(Cc2cc(OCc3ccccc3)c(Cc3cc(OCc4ccccc4)c(Cc4cc(OCc5ccccc5)c(Cc5cc(OCc6ccccc6)c(Cc6cc(O)ccc6OCC(=O)O)cc5OCC(=O)O)cc4OCC(=O)O)cc3OCC(=O)O)cc2OCC(=O)O)c(OCc2ccccc2)cc1CO
The settings on record: 1 uM.

Bounds are passed on as bounds.

With `COc1ccc(OCC(=O)O)c(Cc2cc(OCCCc3ccccc3)c(Cc3cc(OCC(=O)O)c(Cc4cc(OCCCc5ccccc5)c(Cc5cc(OCC(=O)O)c(Cc6cc(OCCCc7ccccc7)c(C)cc6OC)cc5OC)cc4OC)cc3OC)cc2OC)c1`, the Ki is 0.1 µM on Neutrophil elastase [1], above 15 µM at Cathepsin G and 1.7 µM at Prothrombin.

For `O=C(O)COc1cc(Cc2cc(OCc3ccccc3)c(Cc3cc(OCc4ccccc4)c(Cc4cc(OCc5ccccc5)c(Cc5cc(OCc6ccccc6)c(Cc6cc(O)ccc6OCC(=O)O)cc5OCC(=O)O)cc4OCC(=O)O)cc3OCC(=O)O)cc2OCC(=O)O)c(OCc2ccccc2)cc1CO`, the Ki at Neutrophil elastase [1] is 0.12 µM; at Cathepsin G, above 15 µM; at Neutrophil elastase [3], 0.19 µM; at Prothrombin, above 15 µM. Also, the Vm in series [2], in series [4] and in series [5] was 0.2 µM in each case.

Turning to `O=C(O)COc1cc(Cc2cc(OCc3ccccc3)c(Cc3cc(OCc4ccccc4)c(Cc4cc(O)ccc4OCC(=O)O)cc3OCC(=O)O)cc2OCC(=O)O)c(OCc2ccccc2)cc1CO`, the values for the Ki at Neutrophil elastase [1], at Cathepsin G and at Prothrombin were 8.3 µM, above 15 µM and above 15 µM, respectively.

Regarding `COc1cc(CO)c(OCc2ccccc2)cc1Cc1cc(OC)c(Cc2cc(OC)c(Cc3cc(OC)c(Cc4cc(OC)c(Cc5cc(O)ccc5OCC(=O)O)cc4OCc4ccccc4)cc3OCC(=O)O)cc2OCc2ccccc2)cc1OCC(=O)O`, the inhibitory constant (Ki) at Neutrophil elastase [1] was 0.2 µM; on Cathepsin G, 1.5 µM; on Prothrombin, above 15 µM.

With `COc1ccc(OCC(=O)O)c(Cc2cc(OCCCCCc3ccccc3)c(Cc3cc(OCC(=O)O)c(Cc4cc(OCCCCCc5ccccc5)c(Cc5cc(OCC(=O)O)c(Cc6cc(OCCCCCc7ccccc7)c(C)cc6OC)cc5OC)cc4OC)cc3OC)cc2OC)c1`, the Ki was 0.017 µM on Neutrophil elastase [1], above 15 µM on Cathepsin G and 1.4 µM at Prothrombin.

Take `O=C(O)COc1cc(Cc2cc(OCc3ccccc3)c(Cc3cc(OCc4ccccc4)c(Cc4cc(OCc5ccccc5)c(Cc5cc(O)ccc5OCC(=O)O)cc4OCC(=O)O)cc3OCC(=O)O)cc2OCC(=O)O)c(OCc2ccccc2)cc1CO`: the results for the Ki on Neutrophil elastase [1], on Cathepsin G and at Prothrombin were 0.13 µM, above 15 µM and 0.75 µM, respectively.

Regarding `COc1ccc(OCC(=O)O)c(Cc2cc(O)c(Cc3cc(OCC(=O)O)c(Cc4cc(O)c(Cc5cc(OCC(=O)O)c(Cc6cc(O)c(C)cc6OC)cc5OC)cc4OC)cc3OC)cc2OC)c1`, the inhibition constant Ki at Neutrophil elastase [1] was 1.3 µM; on Cathepsin G, above 15 µM; on Prothrombin, above 15 µM.

As to `CC(C)(C)c1cc2c(OCC(=O)O)c(c1)Cc1cc(C(C)(C)C)cc(c1OCC(=O)O)Cc1cc(C(C)(C)C)cc(c1OCC(=O)O)Cc1cc(C(C)(C)C)cc(c1OCC(=O)O)Cc1cc(C(C)(C)C)cc(c1OCC(=O)O)Cc1cc(C(C)(C)C)cc(c1OCC(=O)O)Cc1cc(C(C)(C)C)cc(c1OCC(=O)O)Cc1cc(C(C)(C)C)cc(c1OCC(=O)O)C2`, at Neutrophil elastase [1], affinity was put at a Ki of 1.3 µM.

In the case of `COc1ccc(OCC(=O)O)c(Cc2cc(OCC3CCCCC3)c(Cc3cc(OCC(=O)O)c(Cc4cc(OCC5CCCCC5)c(Cc5cc(OCC(=O)O)c(Cc6cc(OCC7CCCCC7)c(C)cc6OC)cc5OC)cc4OC)cc3OC)cc2OC)c1`, the values for the Ki on Neutrophil elastase [1], at Cathepsin G and at Prothrombin were 0.02 µM, above 15 µM and above 15 µM, respectively.

For `COCCOCOc1cc(Cc2cc(OC)c(Cc3cc(OC)c(Cc4cc(OC)c(Cc5cc(OC)c(Cc6cc(OC)ccc6OCC(=O)O)cc5OCOCCOC)cc4OCC(=O)O)cc3OCOCCOC)cc2OCC(=O)O)c(OC)cc1C`, the figures for the inhibition constant (Ki) on Neutrophil elastase [1], at Cathepsin G and at Prothrombin were 1 µM, above 15 µM and 0.24 µM, respectively.

B1: Neutrophil elastase (Homo sapiens), P08246 (protein)
chain: T1 sequence (P08246 whole entry)
In the case of B1, the values for the Km in series [6], in series [7] and in series [8] were 1.1 µM, 0.77 µM and 2.3 µM, respectively.

Usually Ki stands for a dissociation constant, usually derived from enzyme kinetics or from competition with a known ligand. A low value points to a stronger hold on the target. One may read the Km as the substrate concentration at which the rate is half of its maximum.

The values above are taken from ChEMBL document CHEMBL1130189, “Anionic- and lipophilic-mediated surface binding inhibitors of human leukocyte elastase” (J Med Chem, 1997).
